Calls of active or inactive are those of the source. No cut-off for these calls is given here.
Experiments:
Mu-type opioid receptor [1] = biological target: T1, Mu-type opioid receptor (Homo sapiens, UniProt P35372); assay: Displacement of [125I]IOXY from human recombinant mu opioid receptor expressed in CHO cells; format: cell-based
Homo sapiens [2] = species on record: Homo sapiens; assay: Selectivity for human recombinant kappa opioid receptor over human recombinant delta opioid receptor
Homo sapiens [3] = species on record: Homo sapiens; assay: Selectivity for human recombinant kappa opioid receptor over human recombinant mu opioid receptor
[4] = biological target: Delta-type opioid receptor (Homo sapiens, UniProt P41143); assay: Displacement of [125I]IOXY from human recombinant delta opioid receptor expressed in CHO cells; format: cell-based
Sequence of Delta-type opioid receptor (P41143 whole entry): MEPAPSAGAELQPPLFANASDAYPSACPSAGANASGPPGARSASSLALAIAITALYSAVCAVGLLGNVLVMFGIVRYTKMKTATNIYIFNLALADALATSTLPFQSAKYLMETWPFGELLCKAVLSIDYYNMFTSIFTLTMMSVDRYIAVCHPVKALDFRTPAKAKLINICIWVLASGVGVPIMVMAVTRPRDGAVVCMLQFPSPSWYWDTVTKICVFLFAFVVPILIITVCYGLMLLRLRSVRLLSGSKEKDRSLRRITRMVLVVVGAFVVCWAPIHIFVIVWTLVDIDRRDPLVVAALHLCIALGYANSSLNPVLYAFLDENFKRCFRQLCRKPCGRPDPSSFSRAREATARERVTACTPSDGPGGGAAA

[5] = biological target: T2, Kappa-type opioid receptor (Homo sapiens, UniProt P41145); assay: Displacement of [125I]IOXY from human recombinant kappa opioid receptor expressed in CHO cells; format: cell-based
T2 sequence (P41145 whole entry): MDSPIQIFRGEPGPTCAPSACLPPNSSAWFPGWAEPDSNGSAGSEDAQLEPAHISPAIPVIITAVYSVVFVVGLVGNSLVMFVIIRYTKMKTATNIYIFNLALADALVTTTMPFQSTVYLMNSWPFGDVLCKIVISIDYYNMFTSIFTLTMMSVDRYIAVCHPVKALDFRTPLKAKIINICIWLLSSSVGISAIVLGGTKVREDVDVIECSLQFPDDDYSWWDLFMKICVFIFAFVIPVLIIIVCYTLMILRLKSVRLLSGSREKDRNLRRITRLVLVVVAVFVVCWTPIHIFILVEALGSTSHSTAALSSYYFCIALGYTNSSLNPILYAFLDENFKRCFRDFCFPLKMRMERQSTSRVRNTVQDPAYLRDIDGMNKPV

Mu-type opioid receptor [6] = biological target: T1, Mu-type opioid receptor; assay: Agonist activity at human recombinant mu opioid receptor expressed in CHO cells by [35S]GTP-gamma-S binding assay relative to DAMGO; format: functional, cell-based
Mu-type opioid receptor [7] = biological target: T1, Mu-type opioid receptor; assay: Agonist activity at human mu opioid receptor expressed in CHO cells assessed as increase in ERK phosphorylation after 10 mins; format: functional, cell-based
Outline: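 CHO cells stably expressing human MOR1 (~800 fmol/mg membrane protein), serum-starved 30 min at 37°C, then treated 10 min, with naloxone present where indicated. Lysates were run on SDS-PAGE and immunoblotted for total ERK1/2, then stripped and reprobed for phospho-ERK (Tyr204), with HRP chemiluminescence detection. Densitometry; at least three experiments in triplicate.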

Mu-type opioid receptor [8] = biological target: T1, Mu-type opioid receptor; assay: Agonist activity at human recombinant mu opioid receptor expressed in CHO cells by [35S]GTP-gamma-S binding assay; format: functional, cell-based
[9] = biological target: T2, Kappa-type opioid receptor; assay: Agonist activity at human recombinant kappa opioid receptor expressed in CHO cells by [35S]GTPgammaS binding assay relative to (-)-U50,488; format: functional, cell-based
[10] = biological target: T2, Kappa-type opioid receptor; assay: Agonist activity at human recombinant kappa opioid receptor expressed in CHO cells by [35S]GTP-gamma-S binding assay; format: functional, cell-based
Mu-type opioid receptor [11] = biological target: T1, Mu-type opioid receptor; assay: Agonist activity at mu opioid receptor expressed in HEK293 cells assessed as induction of beta-arrestin-2-GFP plasma membrane translocation at 10 uM after 10 mins; format: functional, cell-based
Outline: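 HEK-293 cells stably expressing MOR (~1000 fmol/mg membrane protein), or transiently expressing MOR1, were transiently transfected with βarr2-GFP (2 μg), with or without GRK2 (1.5 μg). After 24–36 h at 37°C and 30 min serum starvation, basal images were taken. Drug was then applied at 10 μM for 10 min, with confocal imaging each minute; cells shown at 5 min. At least 3 independent experiments.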

T1 sequence (P35372 whole entry): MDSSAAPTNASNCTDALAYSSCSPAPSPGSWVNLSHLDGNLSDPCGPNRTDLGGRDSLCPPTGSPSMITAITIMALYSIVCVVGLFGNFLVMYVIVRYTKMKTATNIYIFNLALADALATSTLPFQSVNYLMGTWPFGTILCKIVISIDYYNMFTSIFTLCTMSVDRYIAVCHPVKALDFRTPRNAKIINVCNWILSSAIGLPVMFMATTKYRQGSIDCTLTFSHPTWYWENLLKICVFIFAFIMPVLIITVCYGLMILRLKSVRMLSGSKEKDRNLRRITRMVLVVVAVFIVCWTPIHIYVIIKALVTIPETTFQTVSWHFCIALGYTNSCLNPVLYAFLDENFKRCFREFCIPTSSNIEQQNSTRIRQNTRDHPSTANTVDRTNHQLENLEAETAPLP

Compound | Ki (Mu-type opioid receptor [1]) | Ratio Ki (Homo sapiens [2]) | Ratio Ki (Homo sapiens [3]) | Ki [4] | Ki [5] | Emax (Mu-type opioid receptor [6]) | Activity (Mu-type opioid receptor [7]) | EC50 (Mu-type opioid receptor [8]) | Emax [9] | EC50 [10] | Activity (Mu-type opioid receptor [11])
COC(=O)[C@@H]1C[C@H](OC(=O)c2cccc([N+](=O)[O-])c2)C(=O)[C@H]2[C@@]1(C)CC[C@H]1C(=O)O[C@H](c3ccoc3)C[C@]21C | > 10000 nM | > 12 | > 12 | > 10000 nM | 800 nM | – | – | – | – | – | –
COC(=O)[C@@H]1C[C@H](NS(=O)(=O)c2ccccc2)C(=O)[C@H]2[C@@]1(C)CC[C@H]1C(=O)O[C@H](c3ccoc3)C[C@]21C | > 10000 nM | > 7 | > 7 | > 10000 nM | 1400 nM | – | – | – | – | – | –
COC(=O)[C@@H]1C[C@H](SC(=O)c2ccccc2)C(=O)[C@H]2[C@@]1(C)CC[C@H]1C(=O)O[C@H](c3ccoc3)C[C@]21C | 290 nM | 1.4 | 0.21 | 1930 nM | 1410 nM | – | – | – | – | – | –
COC(=O)[C@@H]1C[C@H](OC(=O)c2ccc(Br)cc2)C(=O)[C@H]2[C@@]1(C)CC[C@H]1C(=O)O[C@H](c3ccoc3)C[C@]21C | – | 2 | 0.01 | – | – | 108% | Dose-dependent effect | 4890 nM | – | – | –
COC(=O)[C@@H]1C[C@H](NC(C)=O)C(=O)[C@H]2[C@@]1(C)CC[C@H]1C(=O)O[C@H](c3ccoc3)C[C@]21C | 4180 nM | > 330 | 13 | > 10000 nM | 30 nM | – | – | – | 108% | 120 nM | –
COC(=O)[C@@H]1C[C@H](OC(=O)c2cc3ccccc3o2)C(=O)[C@H]2[C@@]1(C)CC[C@H]1C(=O)O[C@H](c3ccoc3)C[C@]21C | 10 nM | 8 | 0.14 | 580 nM | 70 nM | 104% | – | 1680 nM | 109% | 1120 nM | –
COC(=O)[C@@H]1C[C@H](OC(=O)c2ccc(OC)cc2)C(=O)[C@H]2[C@@]1(C)CC[C@H]1C(=O)O[C@H](c3ccoc3)C[C@]21C | 70 nM | 3 | 0.12 | 1860 nM | 540 nM | 94% | Dose-dependent effect | 830 nM | 106% | 2610 nM | –
COC(=O)[C@@H]1C[C@H](NC(=O)c2ccccc2)C(=O)[C@H]2[C@@]1(C)CC[C@H]1C(=O)O[C@H](c3ccoc3)C[C@]21C | 3.1 nM | 0.11 | 0.0004 | 810 nM | 7430 nM | 134% | Dose-dependent effect | 360 nM | – | – | Active
COC(=O)[C@@H]1C[C@H](OC(=O)c2ccsc2)C(=O)[C@H]2[C@@]1(C)CC[C@H]1C(=O)O[C@H](c3ccoc3)C[C@]21C | 10 nM | 9 | 0.16 | 690 nM | 80 nM | 108% | – | 690 nM | 95% | 840 nM | –
COC(=O)[C@@H]1C[C@H](OC(=O)c2ccccc2OC)C(=O)[C@H]2[C@@]1(C)CC[C@H]1C(=O)O[C@H](c3ccoc3)C[C@]21C | 1640 nM | > 43 | 7 | > 10000 nM | 230 nM | – | – | – | – | – | –
COC(=O)[C@@H]1C[C@H](OC(=O)c2cccc(OC)c2)C(=O)[C@H]2[C@@]1(C)CC[C@H]1C(=O)O[C@H](c3ccoc3)C[C@]21C | 30 nM | 2 | 0.05 | 1140 nM | 550 nM | 72% | – | 1670 nM | 97% | 3590 nM | –
COC(=O)[C@@H]1C[C@H](OC(=O)c2ccccc2[N+](=O)[O-])C(=O)[C@H]2[C@@]1(C)CC[C@H]1C(=O)O[C@H](c3ccoc3)C[C@]21C | 7550 nM | > 11 | 8 | > 10000 nM | 900 nM | – | – | – | – | – | –
COC(=O)[C@@H]1C[C@H](OC(=O)c2ccccc2Br)C(=O)[C@H]2[C@@]1(C)CC[C@H]1C(=O)O[C@H](c3ccoc3)C[C@]21C | – | > 100 | 1.2 | – | – | – | – | – | – | – | –
COC(=O)[C@@H]1C[C@H](OC(=O)c2ccccc2)C(=O)[C@H]2[C@@]1(C)CC[C@H]1C(=O)O[C@H](c3ccoc3)C[C@]21C | – | 12 | 0.13 | – | – | – | – | – | – | – | –
COC(=O)[C@@H]1C[C@H](NS(C)(=O)=O)C(=O)[C@H]2[C@@]1(C)CC[C@H]1C(=O)O[C@H](c3ccoc3)C[C@]21C | > 10000 nM | > 38 | > 38 | > 10000 nM | 260 nM | – | – | – | – | – | –
COC(=O)[C@@H]1C[C@H](OC(=O)C2CCCCC2)C(=O)[C@H]2[C@@]1(C)CC[C@H]1C(=O)O[C@H](c3ccoc3)C[C@]21C | 1030 nM | > 5 | 0.5 | > 10000 nM | 2010 nM | – | – | – | – | – | –
COC(=O)[C@@H]1C[C@H](OC(=O)c2cccc(Br)c2)C(=O)[C@H]2[C@@]1(C)CC[C@H]1C(=O)O[C@H](c3ccoc3)C[C@]21C | – | > 100 | 1.6 | – | – | – | – | – | – | – | –
COC(=O)[C@@H]1C[C@H](O)C(=O)[C@H]2[C@@]1(C)CC[C@H]1C(=O)O[C@H](c3ccoc3)C[C@]21C [SALVINORIN B] | > 10000 nM | – | – | > 10000 nM | – | – | – | – | – | – | –
COC(=O)[C@@H]1C[C@H](OC(=O)c2ccc([N+](=O)[O-])cc2)C(=O)[C@H]2[C@@]1(C)CC[C@H]1C(=O)O[C@H](c3ccoc3)C[C@]21C | 260 nM | 0.45 | 13 | > 10000 nM | 570 nM | 46% | Dose-dependent effect | 1370 nM | – | – | –
COC(=O)[C@@H]1C[C@H](OC(=O)c2cccc3ccccc23)C(=O)[C@H]2[C@@]1(C)CC[C@H]1C(=O)O[C@H](c3ccoc3)C[C@]21C | > 10000 nM | > 24 | > 24 | > 10000 nM | 410 nM | – | – | – | – | – | –
COC(=O)[C@@H]1C[C@H](OC(=O)c2ccc3ccccc3c2)C(=O)[C@H]2[C@@]1(C)CC[C@H]1C(=O)O[C@H](c3ccoc3)C[C@]21C | 180 nM | > 2 | 0.03 | > 10000 nM | 5490 nM | – | – | – | – | – | –
COC(=O)[C@@H]1C[C@H](OC(=O)c2cccs2)C(=O)[C@H]2[C@@]1(C)CC[C@H]1C(=O)O[C@H](c3ccoc3)C[C@]21C | – | 5 | 0.04 | – | – | 95% | – | 1150 nM | – | – | –
